Biological target: Kappa-type opioid receptor (Homo sapiens, UniProt P41145)
Assay: Agonist activity at human KOR expressed in CHO cells assessed as inhibition of forskolin-induced cAMP accumulation after 30 mins by luminescence assay
Type: functional, cell-based
How it was run: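 CHO cells stably expressing KOR or MOR, plated at 10 000 cells/well and incubated overnight at 37 °C. Compounds given as 10-point serial dilutions (1% DMSO final) with 20 μM forskolin final in HBSS/10 mM HEPES. Incubation 30 min at 37 °C, then detection reagents overnight at room temperature. HitHunter cAMP luminescence read-out; data normalized to vehicle and forskolin-only controls, nonlinear regression.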

Chain of Kappa-type opioid receptor (P41145 whole entry): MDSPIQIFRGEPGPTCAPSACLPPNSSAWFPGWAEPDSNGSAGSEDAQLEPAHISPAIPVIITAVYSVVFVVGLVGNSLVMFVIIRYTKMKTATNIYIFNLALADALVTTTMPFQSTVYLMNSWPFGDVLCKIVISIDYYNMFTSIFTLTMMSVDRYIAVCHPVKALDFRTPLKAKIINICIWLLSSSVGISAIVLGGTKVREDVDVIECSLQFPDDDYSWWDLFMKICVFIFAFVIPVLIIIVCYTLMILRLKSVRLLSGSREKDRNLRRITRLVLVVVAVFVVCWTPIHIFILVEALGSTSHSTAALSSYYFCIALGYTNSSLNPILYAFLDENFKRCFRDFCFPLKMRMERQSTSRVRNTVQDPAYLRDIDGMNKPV

| Compound | EC50 [nM] | Emax [%] |
| --- | --- | --- |
| COC(=O)[C@@H]1C[C@H](OC(C)=O)C(=O)[C@H]2[C@@]1(C)CC[C@H]1C(=O)O[C@H](c3ccoc3CCc3ccccc3)C[C@]21C | 38 | 100 |
| COC(=O)[C@@H]1C[C@H](OC(C)=O)C(=O)[C@H]2[C@@]1(C)CC[C@H]1C(=O)O[C@H](c3ccoc3-c3ccc4ccccc4c3)C[C@]21C | 25 | 100 |
| COC(=O)[C@@H]1C[C@H](OC(C)=O)C(=O)[C@H]2[C@@]1(C)CC[C@H]1C(=O)O[C@H](c3ccoc3C#N)C[C@]21C | 9.4 | 100 |
| COC(=O)[C@@H]1C[C@H](OC(C)=O)C(=O)[C@H]2[C@@]1(C)CC[C@H]1C(=O)O[C@H](c3ccoc3-c3ccccc3C)C[C@]21C | 5.4 | 100 |
| COC(=O)[C@@H]1C[C@H](OC(C)=O)C(=O)[C@H]2[C@@]1(C)CC[C@H]1C(=O)O[C@H](c3ccoc3C#CCCCO)C[C@]21C | 890 | 100 |
| COC(=O)[C@@H]1C[C@H](OC(C)=O)C(=O)[C@H]2[C@@]1(C)CC[C@H]1C(=O)O[C@H](c3cc(C)oc3C)C[C@]21C | 250 | 100 |
| COC(=O)[C@@H]1C[C@H](OC(C)=O)C(=O)[C@H]2[C@@]1(C)CC[C@H]1C(=O)O[C@H](c3ccoc3-c3ccoc3)C[C@]21C | 6.5 | 100 |
| COC(=O)[C@@H]1C[C@H](OC(C)=O)C(=O)[C@H]2[C@@]1(C)CC[C@H]1C(=O)O[C@H](c3ccoc3-c3ccc(OC)cc3)C[C@]21C | 16 | 100 |
| COC(=O)[C@@H]1C[C@H](OC(C)=O)C(=O)[C@H]2[C@@]1(C)CC[C@H]1C(=O)O[C@H](c3ccoc3C3CC3)C[C@]21C | 1 | 100 |
| COC(=O)[C@@H]1C[C@H](OC(C)=O)C(=O)[C@H]2[C@@]1(C)CC[C@H]1C(=O)O[C@H](c3coc(C(F)(F)F)c3)C[C@]21C | 3.1 | 100 |
| C=Cc1occc1[C@@H]1C[C@]2(C)[C@H]3C(=O)[C@@H](OC(C)=O)C[C@@H](C(=O)OC)[C@]3(C)CC[C@H]2C(=O)O1 | 0.96 | 100 |
| COC(=O)[C@@H]1C[C@H](OC(C)=O)C(=O)[C@H]2[C@@]1(C)CC[C@H]1C(=O)O[C@H](c3ccoc3-c3ccccc3[N+](=O)[O-])C[C@]21C | 360 | 100 |
| CCc1occc1[C@@H]1C[C@]2(C)[C@H]3C(=O)[C@@H](OC(C)=O)C[C@@H](C(=O)OC)[C@]3(C)CC[C@H]2C(=O)O1 | 2.9 | 100 |
| CCCC#Cc1occc1[C@@H]1C[C@]2(C)[C@H]3C(=O)[C@@H](OC(C)=O)C[C@@H](C(=O)OC)[C@]3(C)CC[C@H]2C(=O)O1 | 9250 | 100 |
| COC(=O)[C@@H]1C[C@H](OC(C)=O)C(=O)[C@H]2[C@@]1(C)CC[C@H]1C(=O)O[C@H](c3ccoc3-c3ccc(N)cc3)C[C@]21C | 620 | 65 |
| COC(=O)[C@@H]1C[C@H](OC(C)=O)C(=O)[C@H]2[C@@]1(C)CC[C@H]1C(=O)O[C@H](c3ccoc3-c3ccccc3)C[C@]21C | 1.3 | 100 |
| COC(=O)[C@@H]1C[C@H](OC(C)=O)C(=O)[C@H]2[C@@]1(C)CC[C@H]1C(=O)O[C@H](c3ccoc3-c3cccc4ccccc34)C[C@]21C | 37 | 100 |
| COC(=O)[C@@H]1C[C@H](OC(C)=O)C(=O)[C@H]2[C@@]1(C)CC[C@H]1C(=O)O[C@H](c3ccoc3/C=C/c3ccccc3)C[C@]21C | 20 | 100 |
| COC(=O)[C@@H]1C[C@H](OC(C)=O)C(=O)[C@H]2[C@@]1(C)CC[C@H]1C(=O)O[C@H](c3ccoc3-c3cccc(N)c3)C[C@]21C | 630 | 100 |
| COC(=O)[C@@H]1C[C@H](OC(C)=O)C(=O)[C@H]2[C@@]1(C)CC[C@H]1C(=O)O[C@H](c3ccoc3-c3ccc([N+](=O)[O-])cc3)C[C@]21C | 170 | 100 |
| COC(=O)[C@@H]1C[C@H](OC(C)=O)C(=O)[C@H]2[C@@]1(C)CC[C@H]1C(=O)O[C@H](c3ccoc3-c3cccc(OC)c3)C[C@]21C | 8.6 | 100 |

| Compound | EC50 [nM] | Emax [%] |
| --- | --- | --- |
| COC(=O)[C@@H]1C[C@H](OC(C)=O)C(=O)[C@H]2[C@@]1(C)CC[C@H]1C(=O)O[C@H](c3ccoc3C(F)(F)F)C[C@]21C | 31 | 100 |
| COC(=O)[C@@H]1C[C@H](OC(C)=O)C(=O)[C@H]2[C@@]1(C)CC[C@H]1C(=O)O[C@H](c3cc(Br)oc3Br)C[C@]21C | 240 | 100 |
| COC(=O)[C@@H]1C[C@H](OC(C)=O)C(=O)[C@H]2[C@@]1(C)CC[C@H]1C(=O)O[C@H](c3ccoc3-c3cccc(C)c3)C[C@]21C | 3.4 | 100 |
| COC(=O)[C@@H]1C[C@H](OC(C)=O)C(=O)[C@H]2[C@@]1(C)CC[C@H]1C(=O)O[C@H](c3ccoc3CO)C[C@]21C | 3.3 | 100 |
| COC(=O)[C@@H]1C[C@H](OC(C)=O)C(=O)[C@H]2[C@@]1(C)CC[C@H]1C(=O)O[C@H](c3ccoc3C#Cc3ccccc3)C[C@]21C | 100 | 100 |
| COC(=O)[C@@H]1C[C@H](OC(C)=O)C(=O)[C@H]2[C@@]1(C)CC[C@H]1C(=O)O[C@H](c3ccoc3-c3ccccc3F)C[C@]21C | 1.2 | 100 |
| COC(=O)[C@@H]1C[C@H](OC(C)=O)C(=O)[C@H]2[C@@]1(C)CC[C@H]1C(=O)O[C@H](c3ccoc3-c3ccccc3N)C[C@]21C | 430 | 100 |
| COC(=O)[C@@H]1C[C@H](OC(C)=O)C(=O)[C@H]2[C@@]1(C)CC[C@H]1C(=O)O[C@H](c3ccoc3-c3ccccc3OC)C[C@]21C | 10 | 100 |
| COC(=O)[C@@H]1C[C@H](OC(C)=O)C(=O)[C@H]2[C@@]1(C)CC[C@H]1C(=O)O[C@H](c3ccoc3-c3ccc(C(F)(F)F)cc3)C[C@]21C | 1020 | 100 |
| COC(=O)[C@@H]1C[C@H](OC(C)=O)C(=O)[C@H]2[C@@]1(C)CC[C@H]1C(=O)O[C@H](c3ccoc3-c3cccc(F)c3)C[C@]21C | 12 | 100 |
| CC#Cc1occc1[C@@H]1C[C@]2(C)[C@H]3C(=O)[C@@H](OC(C)=O)C[C@@H](C(=O)OC)[C@]3(C)CC[C@H]2C(=O)O1 | 26 | 100 |
| COC(=O)[C@@H]1C[C@H](OC(C)=O)C(=O)[C@H]2[C@@]1(C)CC[C@H]1C(=O)O[C@H](c3ccoc3C=O)C[C@]21C | 7.3 | 100 |
| COC(=O)[C@@H]1C[C@H](OC(C)=O)C(=O)[C@H]2[C@@]1(C)CC[C@H]1C(=O)O[C@H](c3ccoc3-c3ccsc3)C[C@]21C | 4.3 | 100 |
| COC(=O)[C@@H]1C[C@H](OC(C)=O)C(=O)[C@H]2[C@@]1(C)CC[C@H]1C(=O)O[C@H](c3ccoc3-c3ccco3)C[C@]21C | 6.7 | 100 |
| COC(=O)[C@@H]1C[C@H](OC(C)=O)C(=O)[C@H]2[C@@]1(C)CC[C@H]1C(=O)O[C@H](c3ccoc3-c3cccc([N+](=O)[O-])c3)C[C@]21C | 450 | 100 |
| COC(=O)[C@@H]1C[C@H](OC(C)=O)C(=O)[C@H]2[C@@]1(C)CC[C@H]1C(=O)O[C@H](c3ccoc3-c3ccc(C)cc3)C[C@]21C | 2.3 | 100 |
| COC(=O)[C@@H]1C[C@H](OC(C)=O)C(=O)[C@H]2[C@@]1(C)CC[C@H]1C(=O)O[C@H](c3ccoc3-c3cccc(C(F)(F)F)c3)C[C@]21C | 27 | 100 |
| COC(=O)[C@@H]1C[C@H](OC(C)=O)C(=O)[C@H]2[C@@]1(C)CC[C@H]1C(=O)O[C@H](c3ccoc3-c3ccccc3C(F)(F)F)C[C@]21C | 8.4 | 100 |
| COC(=O)[C@@H]1C[C@H](OC(C)=O)C(=O)[C@H]2[C@@]1(C)CC[C@H]1C(=O)O[C@H](c3ccoc3C#Cc3ccccc3OC)C[C@]21C | 6100 | 100 |
| COC(=O)[C@@H]1C[C@H](OC(C)=O)C(=O)[C@H]2[C@@]1(C)CC[C@H]1C(=O)O[C@H](c3ccoc3C#Cc3ccccc3C(F)(F)F)C[C@]21C | 430 | 100 |
| COC(=O)[C@@H]1C[C@H](OC(C)=O)C(=O)[C@H]2[C@@]1(C)CC[C@H]1C(=O)O[C@H](c3ccoc3-c3ccc(F)cc3)C[C@]21C | 54 | 100 |
